Data reported in ChEMBL document CHEMBL1125116 (J Med Chem, 1990).

How the values were obtained:
Rattus norvegicus [1] = test: Biodistribution of [125I]-IBF in liver was determined in rats 60 minutes after intraveneous injection; format: ADME, organism-based; details: in vivo, iv, 1 h
Outline: (§1)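 Male Sprague–Dawley rats (225–300 g) with free access to food and water. Under halothane anesthesia they received [125I]IBF (8–10 μCi in 0.2 mL saline) into the femoral vein. Rats were killed by cardiac excision under halothane at the stated time. Organs were weighed and gamma-counted, and % dose/organ was taken against diluted aliquots of the injectate. Blood was assumed to be 7% of body weight and muscle 40%.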

Rattus norvegicus [2] = test: Biodistribution of [125I]IBF in brain was determined in rats 120 minutes after intraveneous injection; format: ADME, organism-based; details: in vivo, iv, 2 h; outline: as §1
Rattus norvegicus [3] = test: Biodistribution of [125I]IBF in blood was determined in rats 120 minutes after intraveneous injection; format: ADME, organism-based; details: in vivo, iv, 2 h; outline: as §1
Rattus norvegicus [4] = test: Biodistribution of [125I]IBF in thyroid was determined in rats 60 minutes after intraveneous injection; format: ADME, organism-based, Thyroid gland; details: in vivo, iv, 1 h
Outline: (§2)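 Male Sprague–Dawley rats (225–300 g) with free access to food and water were anesthetized with halothane. Each received 0.2 mL saline containing 8–10 μCi [125I]IBF into the femoral vein and was killed by cardiac excision under halothane at set times. Organs were weighed and gamma-counted, and uptake was calculated against diluted aliquots of the injected dose.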

Rattus norvegicus [5] = test: Biodistribution of [125I]IBF in thyroid was determined in rats 30 minutes after intraveneous injection; format: ADME, organism-based, Thyroid gland; details: in vivo, iv, 0.5 h; outline: as §2
Rattus norvegicus [6] = test: Biodistribution of [125I]IBF in spleen was determined in rats 60 minutes after intraveneous injection; format: ADME, organism-based; details: in vivo, iv, 1 h; outline: as §1
Rattus norvegicus [7] = test: Biodistribution of [125I]IBF in striatum was determined in rats 60 minutes after intraveneous injection; format: ADME, organism-based; details: in vivo, iv, 1 h; outline: as §2
Rattus norvegicus [8] = test: Biodistribution of [125I]-IBF in heart was determined in rats 60 minutes after intraveneous injection; format: ADME, organism-based; details: in vivo, iv, 1 h; outline: as §1
Rattus norvegicus [9] = test: Biodistribution of [125I]-IBF in heart was determined in rats 30 minutes after intraveneous injection; format: ADME, organism-based; details: in vivo, iv, 0.5 h; outline: as §1
Rattus norvegicus [10] = test: Biodistribution of [125I]IBF in thyroid was determined in rats 120 minutes after intraveneous injection; format: ADME, organism-based, Thyroid gland; details: in vivo, iv, 2 h; outline: as §2
Rattus norvegicus [11] = test: Biodistribution of [125I]-IBF in skin was determined in rats 60 minutes after intraveneous injection; format: ADME, organism-based, Zone of skin; details: in vivo, iv, 1 h; outline: as §1
Rattus norvegicus [12] = test: Biodistribution of [125I]IBF in liver was determined in rats 120 minutes after intraveneous injection; format: ADME, organism-based; details: in vivo, iv, 2 h; outline: as §1
Rattus norvegicus [13] = test: Biodistribution of [125I]IBF in spleen was determined in rats 120 minutes after intraveneous injection; format: ADME, organism-based; details: in vivo, iv, 2 h; outline: as §1
Rattus norvegicus [14] = test: Biodistribution of [125I]IBF in brain/blood was determined in rats 120 minutes after intraveneous injection; format: ADME, organism-based; details: in vivo, iv, 2 h
Rattus norvegicus [15] = test: Biodistribution of [125I]IBF in lung was determined in rats 30 minutes after intraveneous injection; format: ADME, organism-based; details: in vivo, iv, 0.5 h; outline: as §1
Rattus norvegicus [16] = test: Biodistribution of [125I]IBF in muscle was determined in rats 2 minutes after intraveneous injection; format: ADME, organism-based, Muscle tissue; details: in vivo, iv; outline: as §1
Rattus norvegicus [17] = test: Biodistribution of [125I]IBF in kidney was determined in rats 60 minutes after intraveneous injection; format: ADME, organism-based; details: in vivo, iv, 1 h; outline: as §1
Rattus norvegicus [18] = test: Biodistribution of [125I]IBF in muscle was determined in rats 30 minutes after intraveneous injection; format: ADME, organism-based, Muscle tissue; details: in vivo, iv, 0.5 h; outline: as §1
Rattus norvegicus [19] = test: Biodistribution of [125I]IBF was in skin determined in rats 2 minutes after intraveneous injection; format: ADME, organism-based, Zone of skin; details: in vivo, iv; outline: as §2
Rattus norvegicus [20] = test: Biodistribution of [125I]IBF in srtiatum was determined in rats 15 minutes after intraveneous injection; format: ADME, organism-based; details: in vivo, iv, 0.25 h
Rattus norvegicus [21] = test: Biodistribution of [125I]-IBF in skin was determined in rats 120 minutes after intraveneous injection; format: ADME, organism-based, Zone of skin; details: in vivo, iv, 2 h; outline: as §1
Rattus norvegicus [22] = test: Biodistribution of [125I]IBF in spleen was determined in rats 30 minutes after intraveneous injection; format: ADME, organism-based; details: in vivo, iv, 0.5 h; outline: as §1
Rattus norvegicus [23] = test: Biodistribution of [125I]IBF in muscle was determined in rats 15 minutes after intraveneous injection; format: ADME, organism-based, Muscle tissue; details: in vivo, iv, 0.25 h; outline: as §1
Rattus norvegicus [24] = test: Biodistribution of [125I]IBF in brain was determined in rats 60 minutes after intraveneous injection; format: ADME, organism-based; details: in vivo, iv, 1 h; outline: as §1
Rattus norvegicus [25] = test: Biodistribution of [125I]IBF in thyroid was determined in rats 15 minutes after intraveneous injection; format: ADME, organism-based, Thyroid gland; details: in vivo, iv, 0.25 h; outline: as §2
Rattus norvegicus [26] = test: Biodistribution of [125I]IBF in striatum was determined in rats 30 minutes after intraveneous injection; format: ADME, organism-based; details: in vivo, iv, 0.5 h; outline: as §2
Rattus norvegicus [27] = test: Biodistribution of [125I]IBF in spleen was determined in rats 15 minutes after intraveneous injection; format: ADME, organism-based; details: in vivo, iv, 0.25 h; outline: as §1
Rattus norvegicus [28] = test: Biodistribution of [125I]IBF in heart was determined in rats 15 minutes after intraveneous injection; format: ADME, organism-based; details: in vivo, iv, 0.25 h; outline: as §1
Rattus norvegicus [29] = test: Biodistribution of [125I]IBF in brain/blood was determined in rats 30 minutes after intraveneous injection; format: ADME, organism-based; details: in vivo, iv, 0.5 h
Rattus norvegicus [30] = test: Biodistribution of [125I]IBF in lung was determined in rats 60 minutes after intraveneous injection; format: ADME, organism-based; details: in vivo, iv, 1 h; outline: as §1

- Dose/organ (Rattus norvegicus [1]): 9.84%
- Dose/organ (Rattus norvegicus [2]): 0.07%
- Dose/organ (Rattus norvegicus [3]): 0.23%
- Dose/organ (Rattus norvegicus [4]): 0.02%
- Dose/organ (Rattus norvegicus [5]): 0.02%
- Dose/organ (Rattus norvegicus [6]): 0.09%
- Dose/gram (Rattus norvegicus [7]): 0.705 % dose/g
- Dose/organ (Rattus norvegicus [8]): 0.05%
- Dose/organ (Rattus norvegicus [9]): 0.11%
- Dose/organ (Rattus norvegicus [10]): 0.08%
- Dose/organ (Rattus norvegicus [11]): 2.38%
- Dose/organ (Rattus norvegicus [12]): 3.95%
- Dose/organ (Rattus norvegicus [13]): 0.03%
- Dose/organ (Rattus norvegicus [14]): 1.53
- Dose/organ (Rattus norvegicus [15]): 0.82%
- Dose/organ (Rattus norvegicus [16]): 11.25%
- Dose/organ (Rattus norvegicus [17]): 1.01%
- Dose/organ (Rattus norvegicus [18]): 9%
- Dose/organ (Rattus norvegicus [19]): 8.54%
- Dose/organ (Rattus norvegicus [20]): 0.842%
- Dose/organ (Rattus norvegicus [21]): 1.18%
- Dose/organ (Rattus norvegicus [22]): 0.31%
- Dose/organ (Rattus norvegicus [23]): 14.36%
- Dose/organ (Rattus norvegicus [24]): 0.17%
- Dose/organ (Rattus norvegicus [25]): 0.03%
- Dose/organ (Rattus norvegicus [26]): 0.66%
- Dose/organ (Rattus norvegicus [27]): 0.58%
- Dose/organ (Rattus norvegicus [28]): 0.2%
- Dose/organ (Rattus norvegicus [29]): 2.26
- Dose/organ (Rattus norvegicus [30]): 0.37%
SMILES: CCN1CCC[C@H]1CNC(=O)c1cc(I)cc2c1OCC2
